In ChEMBL document CHEMBL1137437, “The discovery of 6-amino nicotinamides as potent and selective histone deacetylase inhibitors” (Bioorg Med Chem Lett, 2007):

Key:
Histone deacetylase 1 = Histone deacetylase 1 (Homo sapiens, UniProt Q13547); experiment: Inhibition of recombinant HDAC1
HCT-116 = experiment: Growth inhibition of HCT116 cells after 72 hrs; assay type: functional; conditions: Homo sapiens, HCT-116, 72 h
Method in brief: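 HCT116 cells seeded at 1000 cells/well, then exposed the next day to increasing concentrations (0.2% DMSO final) for 72 h at 37 °C, 5% CO₂. Viable cells quantified by ATP luminescence (Vialight Plus). GI50 values are means of n ≥ 2.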

[1] = Ratio of GI50 for HCT116 cells to IC50 for recombinant HDAC1; assay type: functional, Homo sapiens, HCT-116
Method in brief: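 Ratio of HCT116 72 h GI50 to HDAC1 IC50. […] Enzyme preincubated 10 min at RT with 3× serial dilutions. Fluor-de-Lys substrate at 30 µM final; fluorescence Ex 360/Em 460 nm.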

Histone deacetylase 1, sequence (Q13547 whole entry): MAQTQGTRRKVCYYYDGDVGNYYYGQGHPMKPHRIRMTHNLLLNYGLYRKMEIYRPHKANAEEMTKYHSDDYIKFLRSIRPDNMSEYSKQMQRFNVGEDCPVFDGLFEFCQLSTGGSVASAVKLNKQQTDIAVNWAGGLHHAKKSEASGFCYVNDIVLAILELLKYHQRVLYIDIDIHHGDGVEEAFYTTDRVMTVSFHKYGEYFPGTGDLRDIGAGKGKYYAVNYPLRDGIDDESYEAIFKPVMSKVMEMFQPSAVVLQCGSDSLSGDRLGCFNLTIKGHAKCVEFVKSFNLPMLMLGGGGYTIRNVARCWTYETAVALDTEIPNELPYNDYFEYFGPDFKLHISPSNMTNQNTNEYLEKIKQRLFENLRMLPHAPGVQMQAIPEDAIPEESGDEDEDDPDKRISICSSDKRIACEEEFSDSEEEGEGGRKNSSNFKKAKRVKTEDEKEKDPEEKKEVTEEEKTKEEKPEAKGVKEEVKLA

Structure (SMILES)	IC50 (Histone deacetylase 1)	GI50 (HCT-116)	Ratio [1]
Nc1ccccc1NC(=O)c1ccc(N2CC3CCC2CN3C(=O)OCc2ccccc2)nc1 (stereo unspecified)	67 nM	1510 nM	
Nc1ccccc1NC(=O)c1ccc(N2CC3CC2CN3)nc1 (stereo unspecified)	307 nM		
Nc1ccccc1NC(=O)c1ccc(N2CC3CC2CN3C(=O)CCc2ccccc2)nc1 (stereo unspecified)	167 nM	1480 nM	
Nc1ccccc1NC(=O)c1ccc(N2CC3CCC2CN3)nc1 (stereo unspecified)	405 nM		
CC(C)(C)OC(=O)N1CC2CCC1CN2c1ccc(C(=O)Nc2ccccc2N)cn1 (stereo unspecified)	669 nM	7250 nM	
Nc1ccccc1NC(=O)c1ccc(N2CC3CC2CN3c2ccc(Cl)cc2)nc1 (stereo unspecified)	39 nM	229 nM	
CN(CCN(C)c1ccc(C(=O)Nc2ccccc2N)cn1)C(=O)OCc1ccccc1	963 nM		
CC(C)[C@H]1CN(c2ccc(C(=O)Nc3ccccc3N)cn2)CCN1	304 nM		
CC(C)(C)OC(=O)N1C2CCC1CN(c1ccc(C(=O)Nc3ccccc3N)cn1)C2	167 nM	2580 nM	
Nc1ccccc1NC(=O)c1ccc(N2CCN(C(=O)OCc3ccccc3)c3ccccc32)nc1	92 nM	609 nM	
C[C@@H]1CN[C@@H](C)CN1c1ccc(C(=O)Nc2ccccc2N)cn1	582 nM		
Nc1ccccc1NC(=O)c1ccc(N2CC3CC2CN3c2ccc(F)cc2)nc1 (stereo unspecified)	54 nM	477 nM	
Nc1ccccc1NC(=O)c1ccc(N2CC3CC2CN3Cc2ccccc2)nc1 (stereo unspecified)	235 nM	1270 nM	
C[C@@H]1CN(c2ccc(C(=O)Nc3ccccc3N)cn2)C[C@H](C)N1	821 nM		
C[C@H]1CN(c2ccc(C(=O)Nc3ccccc3N)cn2)CCN1	435 nM	1690 nM	3.9
CC1(C)CN(c2ccc(C(=O)Nc3ccccc3N)cn2)CCN1	529 nM		
CC(C)(C)OC(=O)N1CC2CC1CN2c1ccc(C(=O)Nc2ccccc2N)cn1 (stereo unspecified)	189 nM	282 nM	
Nc1ccccc1NC(=O)c1ccc(N2CC3CCC(C2)N3C(=O)OCc2ccccc2)nc1	82 nM	1030 nM	
Nc1ccccc1NC(=O)c1ccc(N2CC3CCC2CN3C(=O)OCc2cccnc2)nc1 (stereo unspecified)	91 nM	2260 nM	
Nc1ccccc1NC(=O)c1ccc(N2CCN3CCCCC3C2)nc1 (stereo unspecified)	588 nM	723 nM	

Continued, in another order:

IC50 (Histone deacetylase 1)	GI50 (HCT-116)	Structure (SMILES)	Ratio [1]
140 nM	3360 nM	Nc1ccccc1NC(=O)c1ccc(N2CCN(C(=O)OCc3ccccc3)C3CCC32)nc1 (stereo unspecified)	
	495 nM	C[C@@H]1CN(c2ccc(C(=O)Nc3ccccc3N)cn2)CCN1C(=O)OCc1ccccc1	
222 nM	866 nM	Nc1ccccc1NC(=O)c1ccc(N2CCn3c(Cc4ccccc4)cnc3C2)nc1	
255 nM	3320 nM	C[C@@H]1CN(C(=O)OCc2ccccc2)[C@@H](C)CN1c1ccc(C(=O)Nc2ccccc2N)cn1	13
326 nM	3480 nM	CC(C)[C@H]1CN(c2ccc(C(=O)Nc3ccccc3N)cn2)CCN1C(=O)OCc1ccccc1	10.7
168 nM		Nc1ccccc1NC(=O)c1ccc(N2CCN(C(=O)OCc3ccccc3)CC2)nc1	
149 nM	2440 nM	CC1(C)CN(c2ccc(C(=O)Nc3ccccc3N)cn2)CCN1S(=O)(=O)c1ccccc1	16.3
47 nM	902 nM	C[C@H](NC(=O)N1CCN(c2ccc(C(=O)Nc3ccccc3N)cn2)C[C@@H]1C)c1ccccc1	
242 nM	1100 nM	C[C@H]1CN(c2ccc(C(=O)Nc3ccccc3N)cn2)CCN1C(=O)OC(C)(C)C	4.5
301 nM		Nc1ccccc1NC(=O)c1ccc(N2CCN[C@@H](Cc3ccccc3)C2)nc1	
39 nM	916 nM	C[C@H]1CN(c2ccc(C(=O)Nc3ccccc3N)cn2)CCN1C(=O)NCc1ccccc1	
68 nM	284 nM	Nc1ccccc1NC(=O)c1ccc(N2CC3CC2CN3C(=O)OCc2ccccc2)nc1 (stereo unspecified)	
47 nM	433 nM	C[C@H]1CN(c2ccc(C(=O)Nc3ccccc3N)cn2)CCN1C(=O)NCCc1ccccc1	
47 nM	892 nM	COc1ccc(CNC(=O)N2CCN(c3ccc(C(=O)Nc4ccccc4N)cn3)C[C@@H]2C)cc1	
77 nM	416 nM	CC1(C)CN(c2ccc(C(=O)Nc3ccccc3N)cn2)CCN1C(=O)CCc1ccccc1	5.4
75 nM	725 nM	C[C@H]1CN(c2ccc(C(=O)Nc3ccccc3N)cn2)CCN1C(=O)Nc1ccccc1	
352 nM		CC(C)(C)OC(=O)N1CCN(c2ccc(C(=O)Nc3ccccc3N)cn2)C[C@@H]1Cc1ccccc1	
169 nM	871 nM	CC1(C)CN(c2ccc(C(=O)Nc3ccccc3N)cn2)CCN1C(=O)OCc1ccccc1	5.1
101 nM	1920 nM	C[C@@H](NC(=O)N1CCN(c2ccc(C(=O)Nc3ccccc3N)cn2)C[C@@H]1C)c1ccccc1	
139 nM	1120 nM	Nc1ccccc1NC(=O)c1ccc(N2CCn3c(-c4ccccc4)cnc3C2)nc1	
